Reference: ChEMBL document CHEMBL1144723, “Antiproliferative limonoids of a Malleastrum sp. from the Madagascar rainforest” (J Nat Prod, 2008)

Assays:
Format in all cases: functional, cell-based
[1] = system: A2780; assay: Antiproliferative activity against human A2780 cells after 96 hrs by CellTiter-Glo luminescent cell viability assay; conditions: A2780, 96 h
[2] = system: MDA-MB-435; assay: Antiproliferative activity against human MDA-MB-435 cells after 96 hrs by CellTiter-Glo luminescent cell viability assay; conditions: MDA-MB-435, 96 h
How it was run: (§1)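 Cells were cultured with compound present continuously at 0.3–10000 nM, or without compound, for 96 h. Growth was read by ATP luminescence (CellTiter-Glo). IC50 is the concentration giving 50% growth inhibition versus untreated cells. Vinblastine served as the positive control. Two separate replicate experiments were run.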

[3] = system: U-937; assay: Antiproliferative activity against human U937 cells after 96 hrs by CellTiter-Glo luminescent cell viability assay; conditions: U-937, 96 h; how it was run: as §1
[4] = system: HT-29; assay: Antiproliferative activity against human HT29 cells after 96 hrs by CellTiter-Glo luminescent cell viability assay; conditions: HT-29, 96 h; how it was run: as §1
[5] = Antiproliferative activity against human HS22T1 cells after 96 hrs by CellTiter-Glo luminescent cell viability assay; conditions: HS22T1, 96 h; how it was run: as §1

Compound	IC50 [1] [nM]	IC50 [2] [nM]	IC50 [3] [nM]	IC50 [4] [nM]	IC50 [5] [nM]
CC(=O)O[C@]12OC[C@@]3(C)C(=O)C[C@@H](O)[C@@](C)([C@@H]13)[C@H]1[C@@H](O)[C@H](OC(=O)C(C)C)[C@@]3(C)[C@H](c4ccoc4)C[C@H]4O[C@]43[C@]1(C)C2=O [MALLEASTRONE C]	18000				
CC[C@]1(O)C[C@@H]2CN(CCc3c([nH]c4ccccc34)[C@@](C(=O)OC)(c3cc4c(cc3OC)N(C)[C@H]3[C@@](O)(C(=O)OC)[C@H](OC(C)=O)[C@]5(CC)C=CCN6CC[C@]43[C@@H]65)C2)C1 [VINBLASTINE]		0.27	0.49	0.53	1.38
CC[C@H](C)C(=O)O[C@H]1[C@H](O)[C@@H]2[C@@]3(C)C=CC(=O)[C@]4(C)CO[C@](OC(C)=O)(C(=O)[C@@]2(C)[C@@]25O[C@@H]2C[C@@H](c2ccoc2)[C@]15C)[C@H]34 [MALLEASTRONE B]	630	340	190	220	230
CC(=O)O[C@]12OC[C@@]3(C)C(=O)C=C[C@@](C)([C@@H]13)[C@H]1[C@@H](O)[C@H](OC(=O)C(C)C)[C@@]3(C)[C@H](c4ccoc4)C[C@H]4O[C@]43[C@]1(C)C2=O [MALLEASTRONE A]	490	410	200	240	240
